According to ChEMBL document CHEMBL4706541, “Design and synthesis of 1H-indazole-3-carboxamide derivatives as potent and selective PAK1 inhibitors with anti-tumour migration and invasion activities” (Eur J Med Chem, 2020):

What was measured:
MDA-MB-231 = assay: Antiproliferative activity against human MDA-MB-231 cells assessed as growth inhibition at 1 uM after 72 hrs by Cell Titer-Glo assay relative to control; type: functional; details: read-out: GI
Outline: (§1)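 Cells kept at 37 °C in 5% CO2 and plated at 4000 per well. Treated with compound for 72 h. Viability read by CellTiter-Glo luminescence. Each compound run in duplicate, data as means ± SD.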

[1] = molecular target: T1, Serine/threonine-protein kinase PAK 1 (Homo sapiens, UniProt Q13153); assay: Inhibition of full length recombinant human N-terminal GST/His6-tagged PAK1 expressed in sf9 insect cells using tetra LRRWSLG as substrate preincubated for 20 min followed by [gamma33P]ATP addition and measured after 120 mins by Hotspot assay
HCT-116 = assay: Antiproliferative activity against human HCT-116 cells assessed as growth inhibition at 1 uM after 72 hrs by Cell Titer-Glo assay relative to control; type: functional; details: read-out: GI; outline: as §1
[2] = molecular target: Serine/threonine-protein kinase PAK 4 (Homo sapiens, UniProt O96013); assay: Inhibition of full length recombinant human N-terminal GST/His6-tagged PAK4 expressed in baculovirus infected sf9 insect cells using tetra LRRWSLG as substrate preincubated for 20 min followed by [gamma33P]ATP addition and measured after 120 mins by Hotspot assay
Homo sapiens = organism: Homo sapiens; assay: Selectivity index ratio of IC50 for inhibition of human PAK4 to IC50 for human PAK1
Outline: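 Compound tested from 10 µM in 3-fold serial dilutions in the HotSpot radiometric assay, with 20 min preincubation, 10 µM ATP/33P-ATP and 120 min at 25 °C. Filter-binding gives IC50. Selectivity is expressed as the PAK4 IC50 divided by the PAK1 IC50.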

[3] = molecular target: Voltage-gated inwardly rectifying potassium channel KCNH2 (Homo sapiens, UniProt Q12809); assay: Inhibition of human ERG
[4] = molecular target: T1, Serine/threonine-protein kinase PAK 1; assay: Inhibition of PAK1 (unknown origin)

Chain of Serine/threonine-protein kinase PAK 4 (O96013 whole entry): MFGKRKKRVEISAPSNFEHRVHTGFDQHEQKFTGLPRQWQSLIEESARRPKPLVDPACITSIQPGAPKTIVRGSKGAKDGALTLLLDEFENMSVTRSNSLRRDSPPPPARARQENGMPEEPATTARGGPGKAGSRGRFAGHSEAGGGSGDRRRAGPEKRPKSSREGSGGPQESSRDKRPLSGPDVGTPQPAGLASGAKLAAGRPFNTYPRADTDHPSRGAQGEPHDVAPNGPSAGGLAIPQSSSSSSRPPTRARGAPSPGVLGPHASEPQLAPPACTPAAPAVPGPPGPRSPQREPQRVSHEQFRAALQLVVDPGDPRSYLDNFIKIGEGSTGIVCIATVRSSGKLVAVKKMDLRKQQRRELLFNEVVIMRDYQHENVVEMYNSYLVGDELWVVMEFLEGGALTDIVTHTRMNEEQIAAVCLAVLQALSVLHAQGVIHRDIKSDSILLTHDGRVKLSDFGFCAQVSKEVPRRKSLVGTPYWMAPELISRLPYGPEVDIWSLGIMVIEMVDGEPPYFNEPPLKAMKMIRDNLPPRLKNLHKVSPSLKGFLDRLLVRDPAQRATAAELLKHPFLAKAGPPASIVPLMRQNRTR
Chain of Voltage-gated inwardly rectifying potassium channel KCNH2 (Q12809 whole entry): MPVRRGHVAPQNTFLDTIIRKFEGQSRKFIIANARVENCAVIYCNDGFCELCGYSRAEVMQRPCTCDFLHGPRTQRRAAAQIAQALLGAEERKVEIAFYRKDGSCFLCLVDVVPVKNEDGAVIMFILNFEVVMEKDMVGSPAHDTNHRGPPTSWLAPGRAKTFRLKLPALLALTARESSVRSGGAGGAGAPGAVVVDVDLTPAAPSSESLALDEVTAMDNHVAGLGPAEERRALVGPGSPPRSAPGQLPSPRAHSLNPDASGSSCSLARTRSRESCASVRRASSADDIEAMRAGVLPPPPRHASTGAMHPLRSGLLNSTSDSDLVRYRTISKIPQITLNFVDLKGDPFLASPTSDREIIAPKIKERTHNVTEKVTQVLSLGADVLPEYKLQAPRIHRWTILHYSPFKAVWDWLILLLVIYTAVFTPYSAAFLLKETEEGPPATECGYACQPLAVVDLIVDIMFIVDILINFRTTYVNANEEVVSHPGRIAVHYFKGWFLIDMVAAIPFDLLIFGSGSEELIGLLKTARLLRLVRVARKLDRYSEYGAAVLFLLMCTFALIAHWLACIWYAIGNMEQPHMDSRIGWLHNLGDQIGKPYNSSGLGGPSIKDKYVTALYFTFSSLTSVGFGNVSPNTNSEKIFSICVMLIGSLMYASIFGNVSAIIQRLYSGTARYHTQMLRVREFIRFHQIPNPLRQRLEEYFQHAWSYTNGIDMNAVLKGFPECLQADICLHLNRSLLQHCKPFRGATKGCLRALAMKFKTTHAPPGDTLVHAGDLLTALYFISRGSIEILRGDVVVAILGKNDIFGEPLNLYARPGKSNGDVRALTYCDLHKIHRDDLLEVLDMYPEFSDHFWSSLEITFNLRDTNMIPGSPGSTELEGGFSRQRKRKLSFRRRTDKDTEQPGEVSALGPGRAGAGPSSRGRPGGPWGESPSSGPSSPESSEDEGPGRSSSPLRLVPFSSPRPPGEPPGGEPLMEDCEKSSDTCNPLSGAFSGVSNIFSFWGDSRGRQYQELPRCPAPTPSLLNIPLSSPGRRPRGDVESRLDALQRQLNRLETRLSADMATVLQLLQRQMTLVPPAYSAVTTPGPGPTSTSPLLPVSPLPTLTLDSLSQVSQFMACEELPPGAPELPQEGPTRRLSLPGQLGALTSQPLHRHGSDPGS
T1 sequence (Q13153 whole entry): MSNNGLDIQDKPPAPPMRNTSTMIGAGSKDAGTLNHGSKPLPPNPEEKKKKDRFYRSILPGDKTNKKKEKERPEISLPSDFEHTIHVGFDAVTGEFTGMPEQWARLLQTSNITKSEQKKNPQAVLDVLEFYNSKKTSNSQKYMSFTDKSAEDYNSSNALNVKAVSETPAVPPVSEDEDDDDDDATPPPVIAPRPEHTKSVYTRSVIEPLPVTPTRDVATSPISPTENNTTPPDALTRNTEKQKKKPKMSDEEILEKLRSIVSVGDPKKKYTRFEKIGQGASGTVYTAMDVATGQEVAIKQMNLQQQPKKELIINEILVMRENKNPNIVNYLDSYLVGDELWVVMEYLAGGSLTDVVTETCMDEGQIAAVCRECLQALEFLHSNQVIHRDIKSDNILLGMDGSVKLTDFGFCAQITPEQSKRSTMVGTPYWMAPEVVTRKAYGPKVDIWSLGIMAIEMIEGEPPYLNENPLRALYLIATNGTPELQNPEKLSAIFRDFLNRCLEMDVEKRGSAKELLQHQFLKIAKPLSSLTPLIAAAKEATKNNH

SMILES | IC50 [1] [nM] | IC50 [2] [µM] | Ratio IC50 (Homo sapiens) | IC50 [4] [µM] | inhibition of growth at 1 µM (MDA-MB-231) [%] | inhibition of growth at 1 µM (HCT-116) [%] | IC50 [3] [µM]
Cc1cccn(-c2ccc(-c3ccc4c(C(=O)NCCO)n[nH]c4c3)c(Cl)c2)c1=O | 66 |  |  |  | 17.4 | 19.2 | 
Cc1cccn(-c2ccc(-c3ccc4c(C(=O)N5CCOCC5)n[nH]c4c3)c(Cl)c2)c1=O | > 10000 |  |  |  |  |  | 
Cc1cccn(-c2ccc(-c3ccc4c(C(=O)NC5CCN(C)CC5)n[nH]c4c3)c(Cl)c2)c1=O | 143 |  |  |  |  |  | 
COCCNC(=O)c1n[nH]c2cc(-c3ccc(-n4cccc(C)c4=O)cc3Cl)ccc12 | 71 |  |  |  | 3.07 | 10.3 | 
CNC(=O)c1n[nH]c2cc(-c3ccccc3Cl)ccc12 | 5000 |  |  | 5 |  |  | 
Cc1cccn(-c2ccc(-c3ccc4c(C(=O)NC5CCOCC5)n[nH]c4c3)c(Cl)c2)c1=O | 744 |  |  |  | 19.2 | 7.91 | 
Cc1cccn(-c2ccc(-c3ccc4c(C(=O)N5CCCC5)n[nH]c4c3)c(Cl)c2)c1=O | > 10000 |  |  |  |  |  | 
Cc1cncc(-c2ccc(-c3ccc4c(C(=O)NCC5CC5)n[nH]c4c3)c(Cl)c2)n1 | 777 |  |  |  |  |  | 
CN[C@@H]1C[C@H]2O[C@@](C)([C@@H]1OC)n1c3ccccc3c3c4c(c5c6ccccc6n2c5c31)C(=O)NC4 |  |  |  |  |  |  | 90.4
Cc1cccc(-c2ccc(-c3ccc4c(C(=O)NCC5CC5)n[nH]c4c3)c(Cl)c2)n1 | 229 |  |  |  |  |  | 
O=C(NCC1CC1)c1n[nH]c2cc(-c3ccc(-n4ccccc4=O)cc3Cl)ccc12 | 590 |  |  |  |  |  | 
CNC(=O)c1n[nH]c2cc(-c3ccc(-c4cncc(C)n4)cc3Cl)ccc12 | 159 |  |  |  | 15.3 | 11.5 | 
Cc1cccn(-c2ccc(-c3ccc4c(C(=O)NCc5ccccc5)n[nH]c4c3)c(Cl)c2)c1=O | 92 |  |  |  | 9.66 | 13.2 | 
CNC(=O)c1n[nH]c2cc(-c3ccc(-n4ccccc4=O)cc3Cl)ccc12 | 330 |  |  |  |  |  | 
Cc1nc(Nc2n[nH]c3c2CN(C(=O)N[C@H](CN(C)C)c2ccccc2)C3(C)C)c2sccc2n1 [PF-03758309] |  |  |  |  | 62.6 | 83.2 | 41.1

The remaining compounds from weak to strong by IC50 [1], led by results:

IC50 [1] [nM] | IC50 [2] [µM] | Ratio IC50 (Homo sapiens) | IC50 [4] [µM] | SMILES | inhibition of growth at 1 µM (MDA-MB-231) [%] | inhibition of growth at 1 µM (HCT-116) [%] | IC50 [3] [µM]
52 |  |  |  | CNC(=O)c1n[nH]c2cc(-c3ccc(-c4cccc(C)n4)cc3Cl)ccc12 | 8.12 | 7.16 | 
45 | > 10 | > 200 |  | CCNC(=O)c1n[nH]c2cc(-c3ccc(-n4cccc(C)c4=O)cc3Cl)ccc12 | 10.2 | 9.37 | 90.4
42 |  |  |  | Cc1cccn(-c2ccc(-c3ccc4c(C(=O)NCC5CCOCC5)n[nH]c4c3)c(Cl)c2)c1=O | 9.45 | 16.2 | 
34 | > 10 |  |  | Cc1cccn(-c2ccc(-c3ccc4c(C(=O)NCC5CC5)n[nH]c4c3)c(Cl)c2)c1=O | 6.87 | 10.8 | 
22 |  |  |  | Cc1cccn(-c2ccc(-c3ccc4c(C(=O)NCC5CCN(C)CC5)n[nH]c4c3)c(Cl)c2)c1=O | 18.4 | 20.1 | 
21 |  |  |  | Cc1cccn(-c2ccc(-c3ccc4c(C(=O)NCCc5ccncc5)n[nH]c4c3)c(Cl)c2)c1=O | 8.42 | 15.3 | 
16 |  |  |  | Cc1cccn(-c2ccc(-c3ccc4c(C(=O)Nc5ccncc5)n[nH]c4c3)c(Cl)c2)c1=O | 6.59 | 4.41 | 
16 | > 10 |  |  | CNC(=O)c1n[nH]c2cc(-c3ccc(-n4cccc(C)c4=O)cc3Cl)ccc12 | 13.2 | 17.2 | 
